From PubChem
STAT1 blocker: inhibitors of IFN-gamma induced STAT1 signaling; inhibition, % at 5.5 µM; actives 0.35% (n = 200,000); NIH 3T3 STAT1-luciferase reporter, luminescence;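 active = inhibition above a set limit, the mean inhibition across all tested compounds plus 3 SD, cut at about 34% in these data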;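 note: 0% = IFN-gamma with DMSO and 100% = IFN-gamma with 300 µM nifuroxazide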
NF-kB expr up: compounds increasing NF-kB expression in human neuronal cells; NF-kB reporter expression; active compounds read high; fold change at 12.5 µM; actives 1.6% (n = 190,000); in the data active = fold change above about 3.3
STAT1 activator: activators of IFN-gamma induced STAT1 signaling | NIH 3T3 STAT1-luciferase reporter, luminescence; 100% = IFN-gamma alone, no compound | activation (% of control), % at 5.5 µM | actives 2.6% (n = 200,000) | AID 932;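 active = activation above the screen-wide mean activation plus 3 SD, cut at about 130% in these data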;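 note: raw ratio to IFN-gamma control signal so 100% means no change and 0% no light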
APP 5'UTR act: activates APP 5'UTR luciferase reporter; SH-SY5Y APP 5'UTR luciferase reporter, luminescence; zero percent = DMSO vehicle wells; activation, % at 2 µM; actives 1% (n = 190,000);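 active = activation above a set limit, based on mean plus 3 SD of controls, cut at about 140% in these data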
STAT3 inh: STAT3 signaling inhibition; U3A cells, IL-6 STAT3-luciferase reporter, luminescence; host cell line lacks STAT1; inhibition, % at 5.5 µM; actives 0.89% (n = 190,000);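 active = inhibition above the mean inhibition across all screened compounds plus 3 SD, cut at about 44% in these data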;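 note: 0% = DMSO only wells and 100% = 100 µM nifuroxazide control wells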
STAT3 act: increases IL-6 driven STAT3 reporter signal. U3A cells, IL-6 STAT3-luciferase reporter, luminescence; 100% = signal with IL-6 EC80 alone. activation (% of control), % at 5.6 µM. actives 0.91% (n = 190,000). AID 871;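 active = activation above the screen-wide mean of compound activation plus 3 SD, cut at about 130% in these data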;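 note: 0% = background luminescence of wells with medium and substrate only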
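Assay system – human STAT1-deficient U3A cells with stable STAT3-luciferase reporter · Also added – IL-6 (33 ng/mL) · Schedule – compound 1 h, then IL-6 6 h at 37 °C · Technique – reporter luminescence signal · Evaluation – % activation versus median of IL-6-stimulated wells · Benchmarks – IL-6-only wells as 100% reference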
Starred values were filed as active, the others as inactive; x = not tested or not shown. Most compounds without a hit are left out; they make up all but 4.9% or so of the library.

SMILES	STAT1 blocker	NF-kB expr up	STAT1 activator	APP 5'UTR act	STAT3 inh	STAT3 act
COc1ccc(C(=O)Nc2ccc(NC(=O)c3cccs3)cc2)cc1Cl	-4	1.1	103	0	14	90
CC(=O)Nc1ccc2nc(NC(=O)COc3ccccc3Cl)sc2c1	-30	0.96	130*	32	17	90
Cc1ccc(C)c(NC(=S)NC23CN4CN(CN(C4)C2)C3)c1	1	1	98	4	6	98
COCCNC(=O)CSc1nc2ccc(N3CCOCC3)cc2c(=O)n1Cc1ccc(OC)cc1	-23	1.9	121	48	-3	107
CCCCn1nnc(NC(=S)NC(=O)c2cccs2)n1	-4	1.9	104	-7	-3	98
COc1ccc(N=C2C(=Nc3ccc(OC)cc3)N(c3ccccc3)C(=S)N2C(=O)c2ccc(Cl)cc2)cc1	-20	6.8*	118	10	-5	107
CCCCOC(=O)Nc1ccc(C(C)C)cc1	-41	2.3	130*	100	-11	111
Cn1c(=O)[nH]c(=O)c2c1nc(CN1CCN(c3cccc(Cl)c3)CC1)n2CCc1ccccc1	6	0.89	91	13	0	103
CCOC(=O)C1(Cc2ccccc2Cl)CCN(C(=O)c2cnccn2)CC1	-57	2.7	149*	42	-7	110
CCC(=O)n1nc(-c2ccc(Cl)cc2)nc1SC	-14	2	113	21	16	89
O=[N+]([O-])c1cc(Br)c(O)c(/C=N/Nc2nnnn2-c2cccc3ccccc23)c1	5	1.1	96	-13	-17	111
COc1ccc(/C(C)=N/NC(=O)CNC(=O)/C=C\c2ccco2)cc1	1	1.6	97	1	1	101
COc1ccc(C)cc1-n1nnnc1SC/C(O)=C(\C#N)c1nc2ccccc2[nH]1	6	0.91	94	-2	-10	112
CCC(COC)NC(=O)CCc1nnc(Cc2cccc(C(F)(F)F)c2)o1 (stereo not drawn)	-17	1.9	114	22	10	95
O=C(NCCc1ccccc1)c1cnc2sccn2c1=O	-37	2	136*	74	1	99
Clc1ccc(/C=N/Nc2nnc(-c3ncc[nH]3)c3ccccc23)cc1	-15	0.66	114	41	-17	116
CCn1cc(/C=C/C(=O)c2ccc(O)cc2)c(C)n1	-20	3.6*	117	73	0	104
Cc1ccc2cc(CCNC(=O)c3cccs3)c(=O)[nH]c2c1	-43	2.2	139*	127	0	100
c1ccc2c(c1)CCOC2CNCCCN1CCCCC1 (stereo not drawn)	-1	0.59	100	0	5	99
CCOC(=O)c1ccc(-c2ccc(/C=C(\C#N)C(=O)NCC3CCCO3)o2)cc1 (stereo not drawn)	-4	1	104	-9	-38	135*
CN(c1ccc(C(=O)NCCSC(C)(C)C)cc1)S(=O)(=O)c1ccccc1	0	1.1	99	19	2	103
COCCNC(=O)CSCc1cc(C)cc(C)c1	0	x	100	8	14	92
NCC12CC3CC(C1)CC(c1ccc(Cl)cc1)(C3)C2	-13	0.98	112	13	4	105
O=C(Nc1nc2ccccc2n1CCN1CCCCC1)c1ccc(Cl)cc1	0	1.3	100	5	-18	122
Cc1ccc2nc(SCC(=O)N/N=C/c3ccco3)cc(C)c2c1	9	0.63	91	21	16	88
SMILES	STAT1 blocker	NF-kB expr up	STAT1 activator	APP 5'UTR act	STAT3 inh	STAT3 act
Cc1c(Cl)cn2c(=O)cc(CN3CCN(c4ccc(F)cc4)CC3)nc2c1Cl	-2	1.2	101	-12	9	96
Cc1cccc(-c2nsc(SCC(=O)N3CCCC3)n2)c1	-37	3.9*	134*	87	31	76
Cc1ccc(C(=O)NCC(=O)O)o1	-9	1.2	106	9	-6	108
Cc1cccc(OCCn2c(=O)n(C)c3ccccc32)c1	-47	3.6*	143*	85	-20	120
O=C(CSc1nncc2ccccc12)N1CCCCC1	-32	1.9	130*	22	-5	110
Cc1csc(Nc2ccc(Cl)cc2)n1	-46	2.3	138*	47	10	96
CC1=NN(c2nc(-c3ccc(C)cc3)cs2)C(=O)C1N=Nc1ccccc1O (stereo not drawn)	-10	1.8	108	-52	-2	104
Cc1cc(C(=O)COC(=O)c2ccc(O)cc2)c(C)n1Cc1ccco1	-49	4.4*	149*	164*	-12	108
CC(=O)Nc1ccc(NC(=O)CSc2nc3ccccc3o2)cc1	-7	1.5	106	9	2	100
Cc1ccc(C(=O)/C=C\Nc2ccc(C)c(C)c2)cc1	-39	2.4	136*	170*	6	96
Cn1ccnc1SCC(=O)Nc1ccc(Cl)cn1	-9	1.2	106	8	19	89
O=S(=O)(c1ccc(Cl)cc1)n1nnc2ccccc21	4	0.98	96	16	9	96
CCOCCCNC(=O)C(NC(=O)c1ccccc1O)c1ccc(Cl)cc1 (stereo not drawn)	-9	1.1	108	0	13	98
O=C(c1ccc(F)cc1)c1ccc(N2CCCC2)cc1	-41	1.8	138*	57	4	102
C/C(O)=C(/C=NCC(=O)O)C(=O)Nc1nccs1	0	1.6	99	7	25	86
COc1ccc(C(=O)/C=C/Nc2ccc(NC(C)=O)cc2)cc1OC	-12	0.99	111	-9	19	89
C=CC(=O)NC(NC(=O)C=C)c1ccc(Br)cc1	4	3.3*	97	-1	18	92
Cc1cccc(OCCCC(=O)Nc2ccc(N(C)C)cc2)c1	-51	1.2	145*	92	-18	118
O=C(CNc1ccccc1)N/N=C/c1c[nH]c2ccccc12	-8	0.76	107	-8	-14	112
Cc1ccc(Cl)c(OCC(=O)Nc2ccc3c(c2)OCCO3)c1	-25	3.8*	123	160*	8	97
CCCn1cnc2cc(NC(=O)c3cccs3)ccc21	-45	x	138*	97	-5	109
CCOC(=O)CSc1ccc(-c2nc3cc(C)c(C)cc3[nH]2)cn1	-11	0.88	110	16	15	90
Cc1cc2cc(CNC(=S)Nc3ccc(OC(F)(F)F)cc3)ccc2[nH]1	-3	1.1	103	-9	-3	102
COCn1c(COc2ccc3ccccc3c2)nc2ccccc21	-41	3.9*	138*	96	-10	111
O=C(c1cc(-c2ccc(Cl)cc2)on1)N1CCOCC1	-48	5*	144*	158*	43	66
C/C(=N\N1C(=O)c2ccccc2NC1c1ccccc1)c1ccccc1O (stereo not drawn)	-46	1.5	140*	105	32	76
Cc1[nH]n(-c2ccccc2)c(=O)c1C=NC1CCCCC1	-22	6.1*	120	-1	-5	106
